Bioassay records (PubChem)
M1 ag – activates human CHRM1 receptor. CHO-K1 hM1, Fluo-8 calcium fluorescence, agonist mode; 0% DMSO, 100% acetylcholine EC100. activation, % at 3 µM. P11229. hit rate 0.33% among 360,000;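 active means activation above the run's mean compound activation plus 3 SD, cut at about 16% in these data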;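 further: peak over basal fluorescence ratio within a 140 s kinetic read after compound addition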
CHRM1 PAM – potentiates human M1 receptor response to acetylcholine. P11229. CHO-K1 hM1, Fluo-8 calcium fluorescence, ACh EC20; 0% = ACh EC20, 100% = maximal ACh. activation, % at 3 µM. hit rate 0.088% among 360,000; in the data active means activation above about 19%, passing the limit was not always enough
M1 antag – human CHRM1 antagonism; inhibition, % at 3 µM; hit rate 1.3% among 360,000; CHO-K1 hM1, Fluo-8 calcium fluorescence, ACh EC80 antagonist;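 active means percent inhibition above its own plate's cutoff, namely the mean of that plate's compound wells plus 3 SD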;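 further: peak over basal fluorescence ratio during 140 s after agonist addition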
M5 ag – CHRM5 agonism in calcium assay | P08912 | activation, % at 3 µM | CHO-K1 hM5 cells, Fluo-8 calcium fluorescence; 0% DMSO wells, 100% maximal acetylcholine response | hit rate 0.19% among 360,000;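 active means activation above the run's mean over test compounds plus 3 SD, cut at about 23% in these data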;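 further: signal is peak over basal fluorescence ratio across the kinetic read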
Target sequence (P08912 whole entry, looked up): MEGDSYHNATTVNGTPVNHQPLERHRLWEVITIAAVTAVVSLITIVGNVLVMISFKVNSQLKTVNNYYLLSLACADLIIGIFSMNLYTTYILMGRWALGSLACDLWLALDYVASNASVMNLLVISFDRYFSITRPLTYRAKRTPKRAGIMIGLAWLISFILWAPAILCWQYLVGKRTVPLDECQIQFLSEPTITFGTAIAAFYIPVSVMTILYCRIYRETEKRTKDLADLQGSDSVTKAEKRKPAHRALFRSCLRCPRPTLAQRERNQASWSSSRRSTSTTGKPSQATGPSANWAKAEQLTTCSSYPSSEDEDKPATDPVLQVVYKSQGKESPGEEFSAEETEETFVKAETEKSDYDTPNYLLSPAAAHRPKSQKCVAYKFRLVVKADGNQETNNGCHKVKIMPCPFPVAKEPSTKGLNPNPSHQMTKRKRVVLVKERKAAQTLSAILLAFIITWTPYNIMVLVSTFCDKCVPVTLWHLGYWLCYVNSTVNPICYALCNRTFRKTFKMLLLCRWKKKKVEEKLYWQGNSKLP
CHRM5 antagonist – CHRM5 antagonism in calcium assay. P08912. CHO-hM5 cells, Fluo-8 calcium fluorescence, ACh EC80. inhibition, % at 3 µM. hit rate 0.59% among 360,000. AID 624040;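 active means inhibition above a per-plate cutoff, the mean of that plate's test compounds plus 3 SD, cut at about 27% in these data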
CHRM5 PAM – potentiates acetylcholine response at human M5 receptor; P08912; CHO-K1 hM5, Fluo-8 calcium, ACh EC20 PAM; 0% = ACh EC20, 100% = ACh EC100; activation, % at 3 µM; hit rate 0.3% among 360,000; AID 624038;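 active means activation above the run cutoff, the mean activation of all test compounds plus 3 SD, cut at about 18% in these data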
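Test system: CHO-K1 hM5 cells / Doses: single-point, 3 µM nominal / Times: Post-acetylcholine fluorescence recording 140 s / Technique: Fluo-8 calcium fluorescence / Measure: Max/basal fluorescence ratio as % of EC20–EC100 ACh window / Benchmarks: low control EC20 acetylcholine (0%), high control EC100 acetylcholine (100%) / Replicates: one well per compound, no replicates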
Numbers stand for hits. Compounds with a hit are over-represented: about 2% of the library has one in this group of screens.

For CC(C)(C)S(=O)N1Cc2cc(C(=O)NCC(F)(F)F)nc(-c3cccc(-c4cccc(F)c4)c3)c2[C@@H]1CCO (some centres undefined) the results were M1 ag inactive, CHRM1 PAM inactive, M1 antag inactive, M5 ag inactive, CHRM5 antagonist inactive and CHRM5 PAM inactive.
Screening Cc1cc(C(=O)NC2CCCc3c2cnn3-c2ccc(C(C)(C)C)cc2)nn1C (centres undefined) returned M1 ag inactive, CHRM1 PAM inactive, M1 antag 33, M5 ag inactive, CHRM5 antagonist 35 and CHRM5 PAM inactive.
`C1=C(CCNc2ncnc3c2[nH]c2ccccc23)CCCC1` gave M1 ag inactive, CHRM1 PAM inactive, M1 antag inactive, M5 ag inactive, CHRM5 antagonist 32 and CHRM5 PAM inactive.
For Cc1ccccc1C(=O)NCCCCc1ccccc1 the results were M1 ag inactive, CHRM1 PAM inactive, M1 antag inactive, M5 ag inactive, CHRM5 antagonist inactive and CHRM5 PAM inactive.
`O=C(NC(=S)NNC(=O)c1ccccc1O)c1ccccc1` gave M1 ag 24, CHRM1 PAM inactive, M1 antag inactive, M5 ag inactive, CHRM5 antagonist inactive and CHRM5 PAM inactive.
`O=C(/C=C/c1ccc(Cl)c([N+](=O)[O-])c1)Nc1ccc(NC(=O)c2ccco2)cc1` gave M1 ag inactive, CHRM1 PAM inactive, M1 antag inactive, M5 ag inactive, CHRM5 antagonist inactive and CHRM5 PAM inactive.
`COC(=O)c1ccc(CN2CCC(Oc3cccc(C(=O)N4CCCC4)c3)CC2)cc1` gave M1 ag inactive, CHRM1 PAM inactive, M1 antag 94, M5 ag inactive, CHRM5 antagonist 80 and CHRM5 PAM inactive.
O=[N+]([O-])c1cc(C(F)(F)F)ccc1SCC(O)CO (centres undefined) was read as M1 ag inactive, CHRM1 PAM inactive, M1 antag inactive, M5 ag inactive, CHRM5 antagonist inactive and CHRM5 PAM 26.
Screening Cc1ccc(S(=O)(=O)N(C)c2ccc(OCC(=O)Nc3nc4c(ccc5ccccc54)s3)cc2)cc1 returned M1 ag inactive, CHRM1 PAM inactive, M1 antag inactive, M5 ag inactive, CHRM5 antagonist inactive and CHRM5 PAM inactive.
Screening Cc1nc(N)c(C#N)c(-c2cccnc2)c1C returned M1 ag inactive, CHRM1 PAM inactive, M1 antag inactive, M5 ag inactive, CHRM5 antagonist inactive and CHRM5 PAM 26.
`Cc1ccc(C(OCC(C)(C)C[N+](C)(C)C)c2ccccc2)cc1` (centres undefined) gave M1 ag inactive, CHRM1 PAM inactive, M1 antag 99, M5 ag inactive, CHRM5 antagonist 94 and CHRM5 PAM inactive.
For Cc1cccc(NC2(C(=O)O)CCCC2)c1 the results were M1 ag inactive, CHRM1 PAM inactive, M1 antag inactive, M5 ag inactive, CHRM5 antagonist inactive and CHRM5 PAM inactive.
For Cc1ccc(Cn2cc(CN3CC(N4CCN(C5CCN(C)CC5)CC4)CS3(=O)=O)nn2)cc1 (centres undefined) the results were M5 ag inactive, CHRM5 antagonist inactive and CHRM5 PAM inactive.
For CCCNC(=O)c1cc(C2CCCCN2C(=O)c2ccc(C(C)C)cc2)on1 (centres undefined) the results were M1 ag inactive, CHRM1 PAM inactive, M1 antag inactive, M5 ag inactive, CHRM5 antagonist inactive and CHRM5 PAM inactive.
`CC(C)(C)c1ccc(-n2ncc3c2CCCC3NC(=O)CCn2cncn2)cc1` (centres undefined) gave M1 ag inactive, CHRM1 PAM inactive, M1 antag 54, M5 ag inactive, CHRM5 antagonist inactive and CHRM5 PAM inactive.
`CC(=O)N1CCN(c2ccc(NC(=S)NC(=O)COc3ccc(C(C)(C)C)cc3)cc2)CC1` gave M1 ag inactive, CHRM1 PAM inactive, M1 antag inactive, M5 ag inactive, CHRM5 antagonist inactive and CHRM5 PAM inactive.
CCCCCNC(=O)C(c1ccnc2ccccc12)n1c(=O)c(-c2ccccc2)nc2ccccc21 (centres undefined) was read as M5 ag inactive, CHRM5 antagonist inactive and CHRM5 PAM inactive.
`O=C(Nc1ccc(OCC(F)(F)C(F)F)c(C(F)(F)F)c1)c1ccccc1O` gave M1 ag inactive, CHRM1 PAM inactive, M1 antag 20, M5 ag inactive, CHRM5 antagonist inactive and CHRM5 PAM inactive.
